Source: ChEMBL document CHEMBL4325889, “Natural products hybrids: 3,5,4'-Trimethoxystilbene-5,6,7-trimethoxyflavone chimeric analogs as potential cytotoxic agents against diverse human cancer cells” (Eur J Med Chem, 2019)

Key:
Format in all cases: functional
COLO 205 = assay: Growth inhibition of human COLO205 cells at 10 uM after 48 hrs by SRB assay relative to control; conditions: COLO 205, 48 h, read-out: GI
Outline: (§1)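 Screened at the National Cancer Institute by the standard NCI protocol using the sulforhodamine B assay, which measures cellular protein. Single dose of 10 µM. Result is percent growth inhibition; values above 100% mean cell number fell below the initial population. Values are the average of duplicates.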

SNB-19 = assay: Growth inhibition of human SNB19 cells at 10 uM after 48 hrs by SRB assay relative to control; conditions: SNB-19, 48 h, read-out: GI
Outline: (§2)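 NCI screen against its human cancer cell line panel by the standard NCI protocol, SRB protein stain. Single dose of 10 μM. Percent growth inhibition versus control; values above 100% mean the cell population fell below the starting number. Each value is the mean of duplicates.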

UO-31 = assay: Growth inhibition of human UO31 cells at 10 uM after 48 hrs by SRB assay relative to control; conditions: UO-31, 48 h, read-out: GI; outline: as §2
OVCAR-8 = assay: Growth inhibition of human OVCAR8 cells at 10 uM after 48 hrs by SRB assay relative to control; conditions: OVCAR-8, 48 h, read-out: GI; outline: as §1
UACC-62 = assay: Growth inhibition of human UACC62 cells at 10 uM after 48 hrs by SRB assay relative to control; conditions: UACC-62, 48 h, read-out: GI; outline: as §2
NCI-H460 = assay: Growth inhibition of human NCI-H460 cells at 10 uM after 48 hrs by SRB assay relative to control; conditions: NCI-H460, 48 h, read-out: GI; outline: as §1
HCT-15 = assay: Growth inhibition of human HCT15 cells at 10 uM after 48 hrs by SRB assay relative to control; conditions: HCT-15, 48 h, read-out: GI; outline: as §1
KM12 = assay: Growth inhibition of human KM12 cells at 10 uM after 48 hrs by SRB assay relative to control; conditions: KM12, 48 h, read-out: GI; outline: as §1
NCI-H226 = assay: Growth inhibition of human NCI-H226 cells at 10 uM after 48 hrs by SRB assay relative to control; conditions: NCI-H226, 48 h, read-out: GI; outline: as §1
HOP-62 = assay: Growth inhibition of human HOP62 cells at 10 uM after 48 hrs by SRB assay relative to control; conditions: HOP-62, 48 h, read-out: GI; outline: as §1
SF-268 = assay: Growth inhibition of human SF268 cells at 10 uM after 48 hrs by SRB assay relative to control; conditions: SF-268, 48 h, read-out: GI; outline: as §1
SN12C = assay: Growth inhibition of human SN12C cells at 10 uM after 48 hrs by SRB assay relative to control; conditions: read-out: GI; outline: as §1
Malme-3M = assay: Growth inhibition of human MALME-3M cells at 10 uM after 48 hrs by SRB assay relative to control; conditions: read-out: GI; outline: as §1
ACHN = assay: Growth inhibition of human ACHN cells at 10 uM after 48 hrs by SRB assay relative to control; conditions: read-out: GI; outline: as §1
786-0 = assay: Growth inhibition of human 786-0 cells at 10 uM after 48 hrs by SRB assay relative to control; conditions: 786-0, 48 h, read-out: GI; outline: as §1
A549 = assay: Growth inhibition of human A549 cells at 10 uM after 48 hrs by SRB assay relative to control; conditions: A549, 48 h, read-out: GI; outline: as §1
NCI-H322M = assay: Growth inhibition of human NCI-H322M cells at 10 uM after 48 hrs by SRB assay relative to control; conditions: read-out: GI; outline: as §1
MDA-MB-435 = assay: Growth inhibition of human MDA-MB-435 cells at 10 uM after 48 hrs by SRB assay relative to control; conditions: MDA-MB-435, 48 h, read-out: GI; outline: as §1
HT-29 = assay: Growth inhibition of human HT-29 cells at 10 uM after 48 hrs by SRB assay relative to control; conditions: HT-29, 48 h, read-out: GI; outline: as §1
HCT-116 = assay: Growth inhibition of human HCT116 cells at 10 uM after 48 hrs by SRB assay relative to control; conditions: HCT-116, 48 h, read-out: GI; outline: as §1
TK-10 = assay: Growth inhibition of human TK10 cells at 10 uM after 48 hrs by SRB assay relative to control; conditions: TK-10, 48 h, read-out: GI; outline: as §2

COc1ccccc1NC(=O)c1cccc(-c2cc(=O)c3c(O)c(OC)c(OC)cc3o2)c1
inhibition of growth at 10 µM (COLO 205): -7.01%
inhibition of growth at 10 µM (SNB-19): 6.18%
inhibition of growth at 10 µM (UO-31): 30%
inhibition of growth at 10 µM (OVCAR-8): 35.2%
inhibition of growth at 10 µM (UACC-62): 26.5%
inhibition of growth at 10 µM (NCI-H460): -3.83%
inhibition of growth at 10 µM (HCT-15): 13%
inhibition of growth at 10 µM (KM12): 0.81%
inhibition of growth at 10 µM (NCI-H226): 23.9%
inhibition of growth at 10 µM (HOP-62): 0.21%
inhibition of growth at 10 µM (SF-268): 12.9%
inhibition of growth at 10 µM (SN12C): 5.99%
inhibition of growth at 10 µM (Malme-3M): 5.55%
inhibition of growth at 10 µM (ACHN): 9.27%
inhibition of growth at 10 µM (786-0): 9.66%
inhibition of growth at 10 µM (A549): 18.5%
inhibition of growth at 10 µM (NCI-H322M): 1.56%
inhibition of growth at 10 µM (MDA-MB-435): 2.77%
inhibition of growth at 10 µM (HT-29): 10.8%
inhibition of growth at 10 µM (HCT-116): 14.5%
inhibition of growth at 10 µM (TK-10): 14.1%

COc1cc2oc(-c3cccc(NC(=O)c4ccc5c(c4)OCO5)c3)cc(=O)c2c(O)c1OC
inhibition of growth at 10 µM (COLO 205): 2.46%
inhibition of growth at 10 µM (SNB-19): 33.8%
inhibition of growth at 10 µM (UO-31): 15.8%
inhibition of growth at 10 µM (OVCAR-8): 37.8%
inhibition of growth at 10 µM (UACC-62): 41.4%
inhibition of growth at 10 µM (NCI-H460): 16.7%
inhibition of growth at 10 µM (HCT-15): 0.04%
inhibition of growth at 10 µM (KM12): 1.48%
inhibition of growth at 10 µM (NCI-H226): 55.4%
inhibition of growth at 10 µM (HOP-62): 47.9%
inhibition of growth at 10 µM (SF-268): 32.5%
inhibition of growth at 10 µM (SN12C): 9.48%
inhibition of growth at 10 µM (Malme-3M): 7.67%
inhibition of growth at 10 µM (ACHN): 30.5%
inhibition of growth at 10 µM (786-0): 29.9%
inhibition of growth at 10 µM (A549): 13.5%
inhibition of growth at 10 µM (NCI-H322M): 15.7%
inhibition of growth at 10 µM (MDA-MB-435): 5.39%
inhibition of growth at 10 µM (HT-29): 15.6%
inhibition of growth at 10 µM (HCT-116): 21%
inhibition of growth at 10 µM (TK-10): 15.3%

COc1ccc(C(=O)Nc2cccc(-c3cc(=O)c4c(O)c(OC)c(OC)cc4o3)c2)cc1
inhibition of growth at 10 µM (COLO 205): -7.69%
inhibition of growth at 10 µM (SNB-19): 34.1%
inhibition of growth at 10 µM (UO-31): 4.63%
inhibition of growth at 10 µM (OVCAR-8): 35.5%
inhibition of growth at 10 µM (UACC-62): 33.7%
inhibition of growth at 10 µM (NCI-H460): 17.4%
inhibition of growth at 10 µM (HCT-15): 7.47%
inhibition of growth at 10 µM (KM12): -0.05%
inhibition of growth at 10 µM (NCI-H226): 41.4%
inhibition of growth at 10 µM (HOP-62): 30.2%
inhibition of growth at 10 µM (SF-268): 13.9%
inhibition of growth at 10 µM (SN12C): 25.7%
inhibition of growth at 10 µM (Malme-3M): 0.28%
inhibition of growth at 10 µM (ACHN): 23.7%
inhibition of growth at 10 µM (786-0): 24.5%
inhibition of growth at 10 µM (A549): 15.1%
inhibition of growth at 10 µM (NCI-H322M): 8.16%
inhibition of growth at 10 µM (MDA-MB-435): 5.59%
inhibition of growth at 10 µM (HT-29): 1.12%
inhibition of growth at 10 µM (HCT-116): 30.2%
inhibition of growth at 10 µM (TK-10): 18.4%

Cc1ccc(NC(=O)c2ccc(CN3CCN(C)CC3)cc2)cc1Nc1nccc(-c2cccnc2)n1 [IMATINIB]
inhibition of growth at 10 µM (COLO 205): -1.1%
inhibition of growth at 10 µM (SNB-19): -12.2%
inhibition of growth at 10 µM (UO-31): 7.6%
inhibition of growth at 10 µM (OVCAR-8): 8.4%
inhibition of growth at 10 µM (UACC-62): 7.7%
inhibition of growth at 10 µM (NCI-H460): 3.2%
inhibition of growth at 10 µM (HCT-15): 11.5%
inhibition of growth at 10 µM (KM12): -6.7%
inhibition of growth at 10 µM (NCI-H226): 10.6%
inhibition of growth at 10 µM (SF-268): -3.8%
inhibition of growth at 10 µM (SN12C): 6%
inhibition of growth at 10 µM (Malme-3M): -13.7%
inhibition of growth at 10 µM (ACHN): -1%
inhibition of growth at 10 µM (786-0): 5%
inhibition of growth at 10 µM (A549): 3.8%
inhibition of growth at 10 µM (MDA-MB-435): 7.4%
inhibition of growth at 10 µM (HT-29): 47.1%
inhibition of growth at 10 µM (HCT-116): 18.6%
inhibition of growth at 10 µM (TK-10): -10%
